From ChEMBL document CHEMBL1811796, “Requirements for mammalian carboxylesterase inhibition by substituted ethane-1,2-diones” (Bioorg Med Chem, 2011) come the findings set out here.

Active and inactive are the calls of the source. The rule behind the calls is not given here. A value given as a limit tells only on which side of the number the result lay.

The target of series [1] is T1, Liver carboxylesterase 1 (Homo sapiens, UniProt P23141).
T1 sequence (P23141 whole entry): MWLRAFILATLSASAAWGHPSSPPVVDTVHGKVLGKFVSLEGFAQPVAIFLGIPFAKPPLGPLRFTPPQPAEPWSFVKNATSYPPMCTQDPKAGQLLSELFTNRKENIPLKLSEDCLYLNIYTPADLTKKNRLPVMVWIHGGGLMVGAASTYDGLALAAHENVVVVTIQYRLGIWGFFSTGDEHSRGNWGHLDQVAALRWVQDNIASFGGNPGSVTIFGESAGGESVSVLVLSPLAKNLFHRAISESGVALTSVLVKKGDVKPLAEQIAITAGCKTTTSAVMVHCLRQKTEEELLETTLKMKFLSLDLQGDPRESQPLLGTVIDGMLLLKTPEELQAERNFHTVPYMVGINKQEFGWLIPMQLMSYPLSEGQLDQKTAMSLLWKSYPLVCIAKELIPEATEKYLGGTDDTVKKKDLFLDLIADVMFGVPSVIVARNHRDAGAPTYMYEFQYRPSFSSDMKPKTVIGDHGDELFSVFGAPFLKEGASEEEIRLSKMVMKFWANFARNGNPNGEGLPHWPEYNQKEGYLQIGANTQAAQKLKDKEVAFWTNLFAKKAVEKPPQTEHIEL
In words: Inhibition of human liver carboxylesterase1 using o-nitrophenyl acetate as substrate after 5 mins by spectrophotometry. An outline of the steps:
(§1)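 hCE1 and rabbit liver CE were purified from baculovirus-infected Spodoptera frugiperda cells, with 3 mM o-nitrophenyl acetate as substrate. A4₂₀ was read every 15 s for 5 min versus no-inhibitor wells. Screening was at 100 μM; compounds giving >50% reduction were rescreened from 1 pM to 100 μM. Ki came from fitting a partial-inhibition (α, β) model.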

Series [2] deals with T2, Liver carboxylesterase 1 (Oryctolagus cuniculus, UniProt P12337).
T2 sequence (P12337 whole entry): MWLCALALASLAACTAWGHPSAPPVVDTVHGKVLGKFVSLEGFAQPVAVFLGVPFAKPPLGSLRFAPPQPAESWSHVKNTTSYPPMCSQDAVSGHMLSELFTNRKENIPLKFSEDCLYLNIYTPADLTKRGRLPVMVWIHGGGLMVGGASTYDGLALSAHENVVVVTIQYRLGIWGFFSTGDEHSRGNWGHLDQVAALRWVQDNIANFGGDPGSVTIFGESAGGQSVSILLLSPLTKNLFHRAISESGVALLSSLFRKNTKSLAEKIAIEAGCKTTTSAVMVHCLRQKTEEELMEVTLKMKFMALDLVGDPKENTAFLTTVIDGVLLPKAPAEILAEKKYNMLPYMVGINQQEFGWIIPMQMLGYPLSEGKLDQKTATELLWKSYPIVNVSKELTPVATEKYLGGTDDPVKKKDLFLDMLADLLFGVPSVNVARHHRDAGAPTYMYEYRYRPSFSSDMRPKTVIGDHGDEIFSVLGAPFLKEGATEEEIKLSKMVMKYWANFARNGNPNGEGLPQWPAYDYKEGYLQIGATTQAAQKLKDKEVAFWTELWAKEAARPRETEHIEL
In words: Inhibition of rabbit liver carboxylesterase using o-nitrophenyl acetate as substrate after for 5 mins by spectrophotometry. An outline of the steps: as §1

A short description of series [3]: Cytotoxicity against human U373MG cells expressing human intestinal carboxylesterase after 4 days in drug free medium by coulter counter in presence of CPT-11. As to conditions: U373 MG, 96 h. The format is functional, cell-based, U-373MG ATCC. An outline of the steps:
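U373MG cells stably expressing hiCE, seeded at 50,000 cells/well and left to adhere overnight. Cells were pre-incubated 1 h with inhibitor (10 μM), then exposed 2 h to inhibitor plus CPT-11 (0–100 μM). After washing, cells grew 4 days (~3 doublings) in drug-free medium and were counted. Runs were in triplicate, with survival compared to inhibitor-free controls. IC50 was taken from survival curves.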

The target in the next series is Acetylcholinesterase (Homo sapiens, UniProt P22303). The series can be described thus: Inhibition of human acetylcholinesterase using acetylthiocholine as substrate by spectrophotometry. An outline of the steps: (§2)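 Human AChE and BChE were commercial enzymes. Substrate was 1 mM acetylthiocholine for AChE and 1 mM butyrylthiocholine for BChE.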
Acetylcholinesterase, sequence (P22303 whole entry): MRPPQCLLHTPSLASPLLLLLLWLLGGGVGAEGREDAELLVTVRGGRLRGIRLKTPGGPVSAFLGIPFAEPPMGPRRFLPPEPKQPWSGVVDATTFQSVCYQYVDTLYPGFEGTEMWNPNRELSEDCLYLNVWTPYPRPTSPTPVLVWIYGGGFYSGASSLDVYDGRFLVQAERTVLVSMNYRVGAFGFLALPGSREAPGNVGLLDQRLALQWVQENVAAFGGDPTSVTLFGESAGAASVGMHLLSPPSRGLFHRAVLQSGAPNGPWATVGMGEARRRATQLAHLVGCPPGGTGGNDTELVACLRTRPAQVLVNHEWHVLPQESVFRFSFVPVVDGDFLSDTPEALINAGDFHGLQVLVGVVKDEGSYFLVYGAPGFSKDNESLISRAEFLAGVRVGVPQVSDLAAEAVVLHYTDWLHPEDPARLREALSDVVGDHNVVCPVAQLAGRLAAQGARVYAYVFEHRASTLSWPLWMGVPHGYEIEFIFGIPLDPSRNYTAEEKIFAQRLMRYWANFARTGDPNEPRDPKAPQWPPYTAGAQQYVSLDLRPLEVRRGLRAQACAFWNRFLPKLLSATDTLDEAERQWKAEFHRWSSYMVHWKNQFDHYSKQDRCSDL
The target of a further series is Cholinesterase (Homo sapiens, UniProt P06276). The series can be described thus: Inhibition of human butyrylcholinesterase using butyrylthiocholine as substrate by spectrophotometry. An outline of the steps: as §2
Cholinesterase, sequence (P06276 whole entry): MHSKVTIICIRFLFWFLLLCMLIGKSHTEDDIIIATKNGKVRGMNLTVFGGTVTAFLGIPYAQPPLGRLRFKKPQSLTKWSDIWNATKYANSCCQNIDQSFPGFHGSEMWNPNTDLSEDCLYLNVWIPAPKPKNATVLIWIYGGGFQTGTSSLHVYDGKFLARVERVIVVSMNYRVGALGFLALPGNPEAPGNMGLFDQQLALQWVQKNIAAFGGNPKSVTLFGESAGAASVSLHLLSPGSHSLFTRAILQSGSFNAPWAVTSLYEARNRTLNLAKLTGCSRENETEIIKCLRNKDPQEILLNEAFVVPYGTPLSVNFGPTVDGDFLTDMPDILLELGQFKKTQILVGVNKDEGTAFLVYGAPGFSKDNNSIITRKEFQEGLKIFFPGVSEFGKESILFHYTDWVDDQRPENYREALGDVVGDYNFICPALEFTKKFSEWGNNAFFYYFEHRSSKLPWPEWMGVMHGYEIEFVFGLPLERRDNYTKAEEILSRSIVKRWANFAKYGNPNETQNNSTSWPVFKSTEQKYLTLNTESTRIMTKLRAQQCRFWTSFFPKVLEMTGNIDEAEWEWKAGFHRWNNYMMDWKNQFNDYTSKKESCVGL
Series [4] in a line: Cytotoxicity against human U373MG cells expressing human intestinal carboxylesterase after 4 days in drug free medium by coulter counter. Conditions: U373 MG, 96 h. The format is functional, cell-based, U-373MG ATCC.
Series [5] deals with T3, Cocaine esterase (Homo sapiens, UniProt O00748).
T3 sequence (O00748 whole entry): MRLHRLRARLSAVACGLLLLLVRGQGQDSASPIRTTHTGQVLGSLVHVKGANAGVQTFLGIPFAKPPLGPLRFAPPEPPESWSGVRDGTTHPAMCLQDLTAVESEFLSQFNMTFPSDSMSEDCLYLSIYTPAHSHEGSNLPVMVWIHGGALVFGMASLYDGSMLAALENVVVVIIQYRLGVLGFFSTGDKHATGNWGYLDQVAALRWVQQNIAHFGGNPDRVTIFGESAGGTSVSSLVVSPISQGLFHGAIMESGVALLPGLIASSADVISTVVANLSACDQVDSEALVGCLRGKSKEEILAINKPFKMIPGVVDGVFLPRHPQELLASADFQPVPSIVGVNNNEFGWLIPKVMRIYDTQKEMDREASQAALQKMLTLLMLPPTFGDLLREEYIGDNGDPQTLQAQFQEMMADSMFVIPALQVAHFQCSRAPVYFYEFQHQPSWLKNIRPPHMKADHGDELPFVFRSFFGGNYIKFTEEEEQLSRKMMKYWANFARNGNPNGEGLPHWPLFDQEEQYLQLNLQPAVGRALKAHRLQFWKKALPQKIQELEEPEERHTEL
In words: Inhibition of human intestinal carboxylesterase using o-nitrophenyl acetate as substrate after 5 mins by spectrophotometry.

A further series has as its system U373 MG. In words: Reduction of CPT-11 induced cytotoxicity against human U373MG cells at 10 uM pre-incubated for 1 hr measured after 4 days in drug free medium by coulter counter. Conditions: U-373MG ATCC. The format is functional, cell-based. In short, it runs like this:
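U373MG cells expressing hiCE were plated at 50,000 cells/well and left to adhere overnight. They got 1 h pre-incubation with 10 μM inhibitor, then 2 h with inhibitor plus CPT-11 (0–100 μM). Cells were washed, grown 4 days drug-free and Coulter-counted. Runs were in triplicate against no-inhibitor controls, and IC50 came from survival curves.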

A short description of series [6]: Stability of the compound assessed as hydrolysis liberating thiophenol in aqueous solution at pH 7.4 after 5 mins. Conditions: buffer, pH 7.4, 5 min. The format is physicochemical. On the set-up: scale not given: the % may be the effect or the level left. An outline of the steps: (§3)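 Compound at 200 μM in 50 mM Hepes pH 7.4, held 1, 5 or 20 min at rt or 37°C, with or without CE. Reactions were stopped with acetonitrile. Products were identified by reverse-phase HPLC with UV detection against phenol/thiophenol/aniline marker standards and no-enzyme samples.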

Series [7] is described as follows: Stability of the compound assessed as hydrolysis liberating phenol in aqueous solution at pH 7.4 after 5 mins. The format is physicochemical. Conditions: read-out: Activity. An outline of the steps:
as §3

The target of series [8] is T3, Cocaine esterase. The series can be described thus: Inhibition of human intestinal carboxylesterase assessed as hydrolysis of CPT-11 after 5 mins by HPLC.
Series [9] has as its target T4, intestinal carboxylesterase (cocaine esterase) (Homo sapiens, UniProt O00748).
T4 sequence (O00748 whole entry): T3 sequence (O00748 whole entry)
The series can be described thus: Inhibition of intestinal carboxylesterase in human U373MG cells using 4-methylumbelliferone acetate as substrate at 10 uM after 1 hrs pre-incubation by fluorimetry. The format is cell-based, U-373MG ATCC. Conditions: U373MG cells with intestinal carboxylesterase, probe 4-methylumbelliferone acetate.

`CCCCCCC(=O)C(=O)c1ccccc1`: the Ki at Liver carboxylesterase 1 [1] was 0.00219 µM; at Liver carboxylesterase 1 [2], 0.0281 µM; on Acetylcholinesterase, over 100 µM; at Cholinesterase it was over 100 µM. Also, the IC50 in series [3] is 10.2 µM; in [4] it was over 100 µM.

`O=C(Nc1ccccc1)C(=O)Nc1ccccc1`: the Ki at Liver carboxylesterase 1 [1], at Cocaine esterase [5], on Liver carboxylesterase 1 [2], on Acetylcholinesterase and at Cholinesterase was over 100 µM in each case.

On to `CCCCCCC(=O)C(=O)CCCCCC`, for which the Ki was 0.0048 µM at Liver carboxylesterase 1 [1], over 100 µM at Acetylcholinesterase and over 100 µM on Cholinesterase. For the same compound, the IC50 in series [3] was 4 µM; in series [4] it was over 100 µM. The result with U373 MG was inactive.

Turning to `CCCCCCCCC(=O)C(=O)CCCCCCCC`, the Ki at Liver carboxylesterase 1 [1] is 0.00084 µM; on Acetylcholinesterase, over 100 µM; at Cholinesterase, over 100 µM.

In the case of `CCC(=O)C(=O)CC`, the inhibition constant Ki at Liver carboxylesterase 1 [1], on Cocaine esterase [5], at Liver carboxylesterase 1 [2], at Acetylcholinesterase and on Cholinesterase was over 100 µM throughout.

As for `CCCC(=O)C(=O)CCC`, the Ki on Liver carboxylesterase 1 [1] was 8.06 µM; at Liver carboxylesterase 1 [2] it was 17.8 µM; at Acetylcholinesterase it was over 100 µM; on Cholinesterase, over 100 µM.

As to `O=C(Sc1ccccc1)C(=O)Sc1ccccc1`, the Ki at Liver carboxylesterase 1 [1], on Cocaine esterase [5], at Liver carboxylesterase 1 [2], at Acetylcholinesterase and on Cholinesterase was over 100 µM each time. The Activity in series [6] is recorded as over 40%.

Take `O=C(Cc1ccccc1)C(=O)Cc1ccccc1`: the inhibitory constant (Ki) is 3.08 µM on Liver carboxylesterase 1 [1]; 21.6 µM on Cocaine esterase [5]; over 100 µM at Liver carboxylesterase 1 [2]; over 100 µM at Acetylcholinesterase; over 100 µM on Cholinesterase.

In the case of `O=C(Oc1ccccc1)C(=O)Oc1ccccc1` [DIPHENYL ETHANEDIOAT], the Ki at Liver carboxylesterase 1 [1], on Cocaine esterase [5], on Liver carboxylesterase 1 [2], at Acetylcholinesterase and at Cholinesterase was over 100 µM in each case. In addition, the degraded at 5 min in [7] was over 40%.

With `CCCC(=O)C(=O)c1ccccc1`, the Ki was 0.102 µM on Liver carboxylesterase 1 [1], over 100 µM on Acetylcholinesterase and over 100 µM on Cholinesterase.

Turning to `O=C(C(=O)C(Br)c1ccccc1)C(Br)c1ccccc1` (stereo not given), the figures for the Ki on Liver carboxylesterase 1 [1], at Acetylcholinesterase and at Cholinesterase were 0.107 µM, over 100 µM and over 100 µM, respectively.

Take `CCCCC(=O)C(=O)c1ccccc1`: the inhibition constant (Ki) at Liver carboxylesterase 1 [1] was 0.0261 µM; at Acetylcholinesterase, over 100 µM; on Cholinesterase it was over 100 µM.

With `O=C(Cc1ccccc1)C(=O)C(Br)c1ccccc1` (stereo not given), the Ki was 2.63 µM at Liver carboxylesterase 1 [1], 3.68 µM at Liver carboxylesterase 1 [2], over 100 µM at Acetylcholinesterase and over 100 µM on Cholinesterase.

For `CCc1c2c(nc3ccc(OC(=O)N4CCC(N5CCCCC5)CC4)cc13)-c1cc3c(c(=O)n1C2)COC(=O)[C@]3(O)CC`, in series [4], the 50% inhibitory concentration (IC50) amounted to 3.6 µM.

Take `CCCCCC(=O)C(=O)c1ccccc1`: the Ki on Liver carboxylesterase 1 [1] was 0.00665 µM; on Liver carboxylesterase 1 [2] it was 0.11 µM; at Acetylcholinesterase, over 100 µM; at Cholinesterase, over 100 µM.

Take `O=C(C(=O)c1ccccc1)c1ccccc1` [BENZIL]: the IC50 in series [3] was 22.9 µM; in series [4], over 100 µM.

As for `CCCCCC(=O)C(=O)CCCCC`, the Ki on Liver carboxylesterase 1 [1] is 0.003 µM; on Acetylcholinesterase, over 100 µM; at Cholinesterase, over 100 µM.

As to `O=C(C(=O)C1CCCCC1)C1CCCCC1`, the Ki was 0.005 µM on Liver carboxylesterase 1 [1], 0.072 µM at Cocaine esterase [5] and 0.027 µM on Liver carboxylesterase 1 [2].

With `CCC(=O)C(=O)c1ccccc1`, the Ki at Liver carboxylesterase 1 [1] is 1.55 µM; on Cocaine esterase [5] it was 2.42 µM; on Liver carboxylesterase 1 [2] it was 12.5 µM; on Acetylcholinesterase, over 100 µM; on Cholinesterase, over 100 µM; on Cocaine esterase [8], 2.01 µM. The same compound gave an inhibition at 1 h, 10 µM in [9] of 70.3%.

In the case of `CCCCC(=O)C(=O)CCCC`, the Ki is 0.0466 µM at Liver carboxylesterase 1 [1], over 100 µM on Acetylcholinesterase and over 100 µM on Cholinesterase.

Regarding `CCCCCCCC(=O)C(=O)CCCCCCC`, the figures for the Ki at Liver carboxylesterase 1 [1], on Acetylcholinesterase and at Cholinesterase were 0.0076 µM, over 100 µM and over 100 µM, respectively.
